ANO1 activ: TMEM16A chloride channel activators or potentiators, primary screen, cell-based, HTS; HEK293 TMEM16A/YFP-H148Q/I152L, iodide quench fluorescence; hits give low values; B-score at 10 µM; 0.3% of 340,000 active;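 active means fluorescence-ratio B-score plate-corrected deviation score at least 3 library SD below zero, with starting fluorescence score within 5 deviations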;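 further: channel opened by trigger with iodide after compound preincubation; score built on the fluorescence ratio of max minus min over baseline; more negative score means more quench and so TMEM16A activation or potentiation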
Apaf1 inhib: inhibitors of human Apaf-1 apoptosome, primary screen, biochemical, DEVD-Rh110 fluorescence, uHTS; Apoptotic protease-activating factor 1 (Homo sapiens), O14727; reconstituted apoptosome caspase-3 activity; 0.71% of 330,000 active; inhibition, % at 20 µM; AID 489030, 2010; active means inhibition of at least 40% at 20 µM;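 further: plate controls were DMSO wells for no effect and DEVD-CHO caspase inhibitor wells for full effect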
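System – cell-free apoptosome with Apaf-1, procaspase-3 and caspase-9 · Buffer or medium – pH 7.5 Hepes buffer with CHAPS, BSA, DTT · Also added – cytochrome c with DEVD-Rh110 · Times – 30 min compound preincubation, 50 min activation, room temperature · Technique – Rh110 fluorescence intensity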
FID counter: compounds displacing fluorescent DNA intercalator, primary screen, artefact control for HCV NS3 helicase inhibitor project, biochemical, FID fluorescence. AID 1845, 2009. inhibition, % at 7.9 µM. DNA fluorescent intercalator displacement. 0.17% of 290,000 active; in the data active means inhibition above about 37%;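 further: 0% = vehicle and 100% = reference compound; higher means more ethidium bromide displaced from hairpin DNA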
UBC13 polyUb: UBC13 polyubiquitin chain formation inhibitors, primary screen, biochemical, TR-FRET, uHTS. inhibition, % at 20 µM. 0.47% of 330,000 active. AID 485273, 2010; in the data active means inhibition above about 45%, passing the limit was not always enough
ANO1 block: TMEM16A chloride channel inhibitors, primary screen, cell-based, HTS; normalized B-score (activity score, 25-100; higher = stronger inhibition) at 10 µM; Anoctamin-1 (Mus musculus), Q8BHY3; HEK293 TMEM16A/YFP iodide influx fluorescence, ionomycin; 1.2% of 310,000 active;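 active means ratio plate-corrected score three or more library SD toward inhibition, starting fluorescence score within five deviations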;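 further: score derived from kinetic fluorescence span divided by baseline fluorescence per well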
TMEM16A reconf: TMEM16A chloride channel inhibitors, confirmation, cell-based, re-confirmation; shares compounds with ANO1 block; HEK293 TMEM16A/YFP-H148Q, iodide quench fluorescence; ionomycin added to raise cell calcium; inhibition, % at 10 µM; AID 652189, 2013; 39% of 2,300 active;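 active means mean duplicate percent inhibition, scaled so buffer wells are 0 and the reference blocker 100, over three buffer SD above buffer mean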
TMEM16A Ca cntr: calcium mobilization in TMEM16A/YFP HEK293 cells, confirmation, counter-screen for TMEM16A inhibitor project; shares compounds with ANO1 block; Fluo4 calcium mobilization; calcium response (% of ionomycin), % at 10 µM; 2% of 2,300 active;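 active means duplicate-averaged calcium signal over 20% of the ionomycin maximum, relative to buffer baseline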;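 further: each well's signal is peak minus trough fluorescence divided by its pre-addition baseline; 0% = buffer wells and 100% = ionomycin wells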
YFP-HEK293 quench: iodide YFP quench changes in parental YFP-HEK293, counter-screen for TMEM16A inhibitor project, cell-based; shares compounds with ANO1 block; ionomycin; YFP ratio F(max-min)/F0 at 10 µM; 2,300 tested, under 10 active; AID 652233, 2013;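 active means yellow fluorescent protein signal ratio exceeding the buffer control mean by over 5 SD of those controls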;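 further: ratio is mean of duplicate wells from kinetic YFP trace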
ClC-1 rat inh: ClC-1 chloride channel inhibition, selectivity assay for TMEM16A inhibitor project, cell-based, voltage-dependent ClC-1 | shares compounds with ANO1 block | AID 652236, 2013 | 2,300 tested, under 10 active | CHO ClC-1-YFP, iodide influx fluorescence quench; iodide control reads 0, buffer control 100 | ratio percent, % at 10 µM;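 active means duplicate-mean ratio percent above the mean of iodide-only control wells, which defines zero, plus 5 of their SD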;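 further: higher percent means stronger block of ClC-1 iodide influx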
An asterisk follows results filed as active; i = inactive; / = not tested or not shown. Sampled rows, rich in hits. Any-hit rate of the full collection: about 2.4%.

SMILES | ANO1 activ | Apaf1 inhib | FID counter | UBC13 polyUb | ANO1 block | TMEM16A reconf | TMEM16A Ca cntr | YFP-HEK293 quench | ClC-1 rat inh
CCOC(=O)C1CCN(c2ncnc3c2oc2ccccc23)CC1 | i | 3.0 | -24.1 | 1.8 | 100* | 22.0%* | i | -0.898 | -16.0
O=C(N[C@@H](Cc1c[nH]c2ccccc12)C(=O)NC1CC1)c1ccccc1Cl | i | 0.0 | -0.4 | 5.6 | i | / | / | / | /
Cc1noc(C)c1NC(=O)Nc1ccc2c(c1)CC(=O)N([C@H](C)CO)C[C@@H](C)[C@H](CN(C)CC1CCCCC1)O2 | i | 8.4 | / | -10.1 | / | / | / | / | /
CCC1(O)CC2CN(CCc3c([nH]c4ccccc34)C(C(=O)OC)(c3cc4c(cc3OC)N(C=O)C3C(O)(C(=O)OC)C(OC(C)=O)C5(CC)C=CCN6CCC43C65)C2)C1 (stereo not drawn) | i | / | / | / | / | / | / | / | /
Cc1cccc(C)c1NS(=O)(=O)c1ccc(-c2cnc(C3CC3)o2)cc1 | i | 9.4 | -36.6 | 5.1 | 25* | 29.0%* | i | -1.15 | -3.5
O=C(CSc1ccccn1)N1CCN(c2cccc(Cl)c2)CC1 | i | 8.8 | -13.4 | 9.2 | 25* | i | i | -0.892 | -13.5
C[C@]12CC[C@@H]3c4cc(O)c(O)cc4CC[C@H]3[C@@H]1CC[C@@H]2O | i | 10.1 | -6.0 | 13.4 | i | / | / | / | /
O=S(=O)(Nc1nc2ccccc2nc1OCC(F)(F)F)c1cccs1 | i | -6.8 | -26.2 | 20.9 | 25* | i | i | -0.951 | -1.0
COc1cccc(CCNC(=O)C2CCCN(c3ncnc4c3nc3n4CCCCC3)C2)c1OC (stereo not drawn) | i | 3.0 | -49.3 | 7.7 | i | / | / | / | /
Cc1nn(-c2ccccc2)nc1C(=O)Nc1nnc(C(F)(F)F)s1 | i | 19.7 | -28.4 | 29.4 | 100* | 28.5%* | i | -0.727 | -9.0
Cn1c(=O)n(CC(=O)N2CCN(c3nnc(-c4ccccc4)c4ccccc34)CC2)c2ccccc21 | i | 14.2 | -26.9 | 0.0 | 25* | i | i | -1.05 | -7.5
CCOC(=O)Cc1ccc(NC(=O)c2ccc(C(C)(C)C)cc2)cc1 | i | 14.9 | -39.0 | 4.2 | 100* | 32.5%* | i | -0.909 | 4.5
O=[N+]([O-])c1ccc(N2CCN(S(=O)(=O)c3ccccc3)CC2)c2cccnc12 | i | 6.9 | -9.2 | 13.4 | i | / | / | / | /
COc1ccc(-c2noc(C3CCCN(C(=O)c4ccc(F)cc4)C3)n2)cc1 (stereo not drawn) | i | 9.2 | -34.2 | 2.2 | i | / | / | / | /
CC(C)Cn1c(N)c(C(=O)COC(=O)CCc2nc3ccccc3c(=O)[nH]2)c(=O)n(C)c1=O | i | 4.8 | / | -7.5 | / | / | / | / | /
CC1CCC(C(C)C)C(OC(=O)C[n+]2cc(-c3ccc(Cl)cc3)n3c2CCC3)C1 (stereo not drawn) | i | 8.0 | 22.7 | 25.3 | i | / | / | / | /
CN1/C(=C\C(=O)c2cncc(Br)c2)C(C)(C)c2ccccc21 | i | 10.6 | -7.7 | -3.5 | i | 22.0%* | i | -0.722 | -8.5
Cc1cc2ccccc2cc1C(=O)c1ccccc1 | i | / | / | / | / | / | / | / | /
COC(=O)c1ccc(-c2cc3onc(-c4ccccc4)c3c(=O)n2C)cc1 | i | 22.0 | / | 11.2 | 25* | i | i | -1.04 | -4.5
